Test results reported in publication PMC10765384 (Bioorganic chemistry, 2023).

Legend:
[1] = Cytotoxicity, CellTiter 96 assay in PBM cells; type: cell-based, human; conditions: human, peripheral blood mononuclear (PBM) cells
How it was run: (§1)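 Colorimetric non-radioactive cell proliferation read-out (CellTiter 96). CC50 is the test compound concentration that inhibited cell growth by 50%.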

[2] = system: HBV DNA replication in HepAD38 cells; experiment: Anti-HBV activity, 7-day assay in HepAD38 cells; type: cell-based, hepatitis B virus; conditions: for EC50 / EC90: Hepatitis B virus, HePAD38, 168 h; for EC50: read-out: Anti-HBV activity EC50; for EC90: read-out: Anti-HBV activity EC90; for fold increase of anti-HBV potency compared to GLP-26: HepAD38 EC50 relative to reference GLP-26
[3] = Cytotoxicity, CellTiter 96 assay in Vero cells; type: cell-based, African green monkey; conditions: African green monkey, kidney (Vero) cells
How it was run: as §1

[4] = Cytotoxicity, CellTiter 96 assay in CEM cells; type: cell-based, human; conditions: human, T lymphoblast (CEM) cells
How it was run: as §1

[5] = Cytotoxicity, CellTiter 96 assay in HepG2 cells; type: cell-based, human; conditions: human, hepatocellular carcinoma (HepG2) cells
How it was run: as §1

| Compound | CC50 [1] [µM] | EC50 [2] [µM] | EC90 [2] [µM] | CC50 [3] [µM] | CC50 [4] [µM] | CC50 [5] [µM] | fold increase of anti-HBV potency compared to GLP-26 [2] |
| --- | --- | --- | --- | --- | --- | --- | --- |
| C#CCNC(=O)C(=O)c1c(C)c(C(=O)Nc2ccc(F)c(F)c2)n(CC)c1C [Compound 5a, N-(3,4-Difluorophenyl)-1-ethyl-3,5-dimethyl-4-(2-oxo-2-(prop-2-yn-1-ylamino)acetyl)-1H-pyrrole-2-carboxamide] | > 100 | 0.0071 ± 0.0062 | 0.0494 ± 0.0129 | > 100 | > 100 | > 100 |  |
| C#CCNC(=O)C(=O)c1c(C)c(C(=O)Nc2ccc(F)c(F)c2)n(CCC)c1C [Compound 5b, N-(3,4-Difluorophenyl)-3,5-dimethyl-4-(2-oxo-2-(prop-2-yn-1-ylamino)acetyl)-1-propyl-1H-pyrrole-2-carboxamide] | > 100 | 0.0091 ± 0.0037 | 0.044 ± 0.021 | > 100 | > 100 | > 100 |  |
| C#CCNC(=O)C(=O)c1c(C)c(C(=O)Nc2ccc(F)c(F)c2)n(CCCC)c1C [Compound 5c, 1-Butyl-N-(3,4-difluorophenyl)-3,5-dimethyl-4-(2-oxo-2-(prop-2-yn-1-ylamino)acetyl)-1H-pyrrole-2-carboxamide] | > 100 | 0.0874 ± 0.0037 | 0.556 ± 0.147 | > 100 | > 100 | > 100 |  |
| C#CCNC(=O)C(=O)c1c(C)c(C(=O)Nc2ccc(F)c(F)c2)n(CC=C)c1C [Compound 5d, 1-Allyl-N-(3,4-difluorophenyl)-3,5-dimethyl-4-(2-oxo-2-(prop-2-yn-1-ylamino)acetyl)-1H-pyrrole-2-carboxamide] | > 100 | 0.003 ± 0.0014 | 0.128 ± 0.15 | > 100 | > 100 | > 100 |  |
| C#CCNC(=O)C(=O)c1c(C)c(C(=O)Nc2ccc(F)c(F)c2)n(C2CC2)c1C [Compound 5e, 1-Cyclopropyl-N-(3,4-difluorophenyl)-3,5-dimethyl-4-(2-oxo-2-(prop-2-yn-1-ylamino)acetyl)-1H-pyrrole-2-carboxamide] | > 100 | 0.0075 ± 0.0078 | 0.0415 ± 0.012 | > 100 | > 100 | > 100 |  |
| C#CCNC(=O)C(=O)c1c(C)c(C(=O)Nc2ccc(F)c(F)c2)n(CC2CC2)c1C [Compound 5f, 1-(Cyclopropylmethyl)-N-(3,4-difluorophenyl)-3,5-dimethyl-4-(2-oxo-2-(prop-2-yn-1-ylamino)acetyl)-1H-pyrrole-2-carboxamide] | > 100 | 0.0522 ± 0.0271 | 0.0522 ± 0.0271 | > 100 | > 100 | > 100 |  |
| C#CCNC(=O)C(=O)c1c(C)c(C(=O)Nc2ccc(F)c(F)c2)n(CC#C)c1C [Compound 5g, N-(3,4-Difluorophenyl)-3,5-dimethyl-4-(2-oxo-2-(prop-2-yn-1-ylamino)acetyl)-1-(prop-2-yn-1-yl)-1H-pyrrole-2-carboxamide] | > 100 | 0.00088 ± 0.00043 | 0.0103 ± 0.006 | > 100 | > 100 | > 100 | > 5 fold |
| C#CCNC(=O)C(=O)c1c(C)c(C(=O)Nc2ccc(F)c(F)c2)n(CC#CC)c1C [Compound 5h, 1-(But-2-yn-1-yl)-N-(3,4-difluorophenyl)-3,5-dimethyl-4-(2-oxo-2-(prop-2-yn-1-ylamino)acetyl)-1H-pyrrole-2-carboxamide] | > 100 | 0.0452 ± 0.0201 | 0.395 ± 0.327 | > 100 | > 100 | > 100 |  |
| C#CCNC(=O)C(=O)c1c(C)c(C(=O)Nc2ccc(F)c(F)c2)n(CC#CCC)c1C [Compound 5i, N-(3,4-Difluorophenyl)-3,5-dimethyl-4-(2-oxo-2-(prop-2-yn-1-ylamino)acetyl)-1-(pent-2-yn-1-yl)-1H-pyrrole-2-carboxamide] | > 100 | 0.826 ± 0.172 | 3.69 | > 100 | > 100 | > 100 |  |
| C#CCNC(=O)C(=O)c1c(C)c(C(=O)Nc2ccc(F)c(F)c2)n(Cc2ccccc2)c1C [Compound 5j, 1-Benzyl-N-(3,4-difluorophenyl)-3,5-dimethyl-4-(2-oxo-2-(prop-2-yn-1-ylamino)acetyl)-1H-pyrrole-2-carboxamide] | > 100 | 2.52 | > 10 | > 100 | > 100 | > 100 |  |
| C#CC(C)(C)NC(=O)C(=O)c1c(C)c(C(=O)Nc2ccc(F)c(F)c2)n(C)c1C [Compound 9a, N-(3,4-Difluorophenyl)-1,3,5-trimethyl-4-(2-((2-methylbut-3-yn-2-yl)amino)-2-oxoacetyl)-1H-pyrrole-2-carboxamide] | 64 ± 26 | 0.00071 ± 0.00022 | 0.0082 ± 0.0006 | > 100 | 25 ± 2 | 91 ± 12 | 5–30 fold |
| C#CC(C)(CC)NC(=O)C(=O)c1c(C)c(C(=O)Nc2ccc(F)c(F)c2)n(C)c1C (stereo not shown) [Compound 9b, N-(3,4-Difluorophenyl)-1,3,5-trimethyl-4-(2-(3-methylpent-1-yn-3-ylamino)-2-oxoacetyl)-1H-pyrrole-2-carboxamide] | 61 ± 43 | 0.00015 ± 7e-05 | 0.0068 ± 0.0034 | 64 ± 16 | 10 ± 3 | 84 ± 11 | 5–30 fold |
| C#CC(CC)(CC)NC(=O)C(=O)c1c(C)c(C(=O)Nc2ccc(F)c(F)c2)n(C)c1C [Compound 9c, N-(3,4-Difluorophenyl)-4-(2-(3-ethylpent-1-yn-3-ylamino)-2-oxoacetyl)-1,3,5-trimethyl-1H-pyrrole-2-carboxamide] | 26 ± 14 | 0.0005 ± 0.0003 | 0.0046 ± 0.0023 | 42 | 16 | 44 ± 35 | 5–30 fold |
| C#CC1(NC(=O)C(=O)c2c(C)c(C(=O)Nc3ccc(F)c(F)c3)n(C)c2C)CC1 [Compound 9d, N-(3,4-Difluorophenyl)-4-(2-(1-ethynylcyclopropylamino)-2-oxoacetyl)-1,3,5-trimethyl-1H-pyrrole-2-carboxamide] | > 100 | 0.0008 ± 0.0007 | 0.0061 ± 0.0022 | > 100 | > 100 | > 100 | 5–30 fold |
| C#CC1(NC(=O)C(=O)c2c(C)c(C(=O)Nc3ccc(F)c(F)c3)n(C)c2C)CCC1 [Compound 9e, N-(3,4-Difluorophenyl)-4-(2-(1-ethynylcyclobutylamino)-2-oxoacetyl)-1,3,5-trimethyl-1H-pyrrole-2-carboxamide] | > 100 | 0.0003 ± 0.0004 | 0.0019 ± 0.0015 | > 100 | > 100 | 98 | 5–30 fold |
| C#CC1(NC(=O)C(=O)c2c(C)c(C(=O)Nc3ccc(F)c(F)c3)n(C)c2C)CCCCC1 [Compound 9f, N-(3,4-Difluorophenyl)-4-(2-(1-ethynylcyclohexylamino)-2-oxoacetyl)-1,3,5-trimethyl-1H-pyrrole-2-carboxamide] | 23 ± 13 | 0.0035 ± 0.0048 | 0.0074 ± 0.0093 | 43 | 15 | 42 ± 23 | only a moderate improvement |
| C#CCn1c(C)c(C(=O)C(=O)NC(C#C)(CC)CC)c(C)c1C(=O)Nc1ccc(F)c(F)c1 [Compound 10b, N-(3,4-difluorophenyl)-4-(2-((3-ethylpent-1-yn-3-yl)amino)-2-oxoacetyl)-3,5-dimethyl-1-(prop-2-yn-1-yl)-1H-pyrrole-2-carboxamide] | 53 ± 41 | 0.0079 ± 0.0016 | 0.06 ± 0.041 | > 100 | 76 ± 17 | 72 ± 39 |  |
